Sampled rows, rich in hits. Any-hit rate of the full collection: about 1.9%.
XiGFP reactiv = activators of inactive X chromosome reactivation, primary screen, imaging, XiGFP fibroblasts, GFP high-content imaging, set 2; activation, % at 7.58 µM; 360,000 tested, 0.055% active; AID 743238, 2013; XiGFP mouse fibroblasts, % GFP-positive cells imaging, 3 d; cells co-treated with 5-aza-dC sensitizer; scaled so ellipticine positive control = 100%;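 active = mean normalized replicate activation at least 10% and every replicate at or above 10%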;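 also: 0% = median of on-plate neutral control wells and 100% = ellipticine 6 µM median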
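Material: XiGFP fibroblasts, SV40-immortalized; Buffer or medium: DMEM containing 5-aza-dC; Compound dosing: single point; Times: 3 days compound exposure.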
ABHD5 PLIN5 PPI = ABHD5-PLIN5 interaction inhibitors, primary screen, cell lysate, split luciferase complementation, luminescence | inhibition, % at 4 µM | 360,000 tested, 0.78% active | AID 602281, 2012 | Split G. princeps luciferase complementation, 4 h | Perilipin-5 (Homo sapiens) + 1-acylglycerol-3-phosphate O-acyltransferase ABHD5 (Homo …;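 active = inhibition above the mean inhibition across every tested compound plus 3 SD, cut at about 22% in these data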;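 also: 0% = DMSO only wells and the 100% control is not disclosed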
Target sequence (Q00G26 whole entry, looked up): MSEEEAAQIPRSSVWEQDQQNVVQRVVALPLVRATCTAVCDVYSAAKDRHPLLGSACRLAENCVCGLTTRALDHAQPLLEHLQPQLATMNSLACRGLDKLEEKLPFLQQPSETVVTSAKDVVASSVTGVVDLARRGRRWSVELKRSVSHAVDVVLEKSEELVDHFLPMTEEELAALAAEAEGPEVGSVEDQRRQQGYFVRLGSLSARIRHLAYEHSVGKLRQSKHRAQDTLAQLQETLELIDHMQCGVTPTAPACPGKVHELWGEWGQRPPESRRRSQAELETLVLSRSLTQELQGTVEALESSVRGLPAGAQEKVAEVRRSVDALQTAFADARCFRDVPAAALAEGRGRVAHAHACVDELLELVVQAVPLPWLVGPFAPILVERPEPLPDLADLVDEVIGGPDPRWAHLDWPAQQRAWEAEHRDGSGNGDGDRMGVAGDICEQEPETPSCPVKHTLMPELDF
Target sequence (Q8WTS1 whole entry, looked up): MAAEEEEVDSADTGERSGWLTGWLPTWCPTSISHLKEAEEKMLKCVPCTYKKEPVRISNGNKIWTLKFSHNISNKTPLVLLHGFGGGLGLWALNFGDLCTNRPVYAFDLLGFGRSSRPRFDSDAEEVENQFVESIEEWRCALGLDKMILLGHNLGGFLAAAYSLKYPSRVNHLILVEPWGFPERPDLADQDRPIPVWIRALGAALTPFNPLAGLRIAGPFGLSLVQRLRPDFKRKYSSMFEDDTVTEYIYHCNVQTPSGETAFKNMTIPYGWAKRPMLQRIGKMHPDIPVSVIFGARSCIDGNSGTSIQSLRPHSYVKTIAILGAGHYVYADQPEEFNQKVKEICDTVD
NadD block = inhibitors of S. aureus NadD, primary screen, biochemical, colorimetric, uHTS | purified NadD enzyme, colorimetric absorbance read-out | inhibition, % at 20 µM | 360,000 tested, 0.78% active; in the data active = inhibition above about 26%
Rin1 Abl inh = inhibitors of Rin1-Abl protein binding, primary screen, biochemical, TR-FRET | Tyrosine-protein kinase ABL1 (Homo sapiens) + Ras and Rab interactor 1 (Homo sapiens), … | 360,000 tested, 0.4% active | AID 588664, 2011 | inhibition, % at 7.35 µM; in the data active = inhibition above about 5%, passing the limit was not always enough
Rpn11 inh = Rpn11 (PSMD14) deubiquitinase inhibitors, primary screen, biochemical, fluorescence polarization, uHTS. human 26S proteasome, Ub4-pepOG fluorescence polarization; 20S core pre-blocked with epoxomicin. 26S proteasome non-ATPase regulatory subunit 14 (Homo sapiens), O00487. AID 588493, 2011. 360,000 tested, 0.59% active. inhibition, % at 20 µM;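 active = inhibition at 20 µM, scaled to each plate's controls, above about 33%, limit read from the data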
NadD inh conf = inhibitors of S. aureus NadD, confirmation, biochemical, colorimetric, single concentration; shares compounds with NadD block; purified S. aureus NadD, colorimetric enzyme assay; inhibition, % at 20 µM; 2,000 tested, 13% active; in the data active = inhibition mostly above about 42%, no sharp cut-off; inactive = mostly below about 42%
Starred values were filed as active, the others as inactive; · = not tested or not shown.

SMILES	XiGFP reactiv	ABHD5 PLIN5 PPI	NadD block	Rin1 Abl inh	Rpn11 inh	NadD inh conf
COc1ccccc1/C=C/C=N/n1c(-c2cc(-c3ccccc3)n[nH]2)n[nH]c1=S	0	-12	36*	0	12	33
CC(=O)N1CC2(C1)[C@H](c1ccccc1)[C@H](CO)N2S(=O)(=O)c1ccccc1	0	·	·	·	·	·
O=C(c1cccc(F)c1)N1CC(=O)N2[C@H](CO)[C@@H](c3ccc(-c4cccnc4)cc3)[C@H]2C1	0	·	·	·	·	·
O=C(Nc1nc(-c2ccccn2)cs1)c1cc2ccccc2o1	0	2	8	-2	33	·
CCOc1ccc(Br)cc1S(=O)(=O)Nc1ccc(C(=O)OCC(=O)Nc2ccc(C#N)cc2)cc1	0	3	34*	0	2	41
Cc1ccc(S(=O)(=O)Nc2cccc(-c3ccc(N4CCCCCC4)nn3)c2)c(C)c1	0	-3	42*	0	14	15
COc1ccccc1Cc1c(-c2ccco2)nc2ccc(Br)cn12	0	42*	45*	-7	4	26
Cc1ccc([N+](=O)[O-])cc1S(=O)(=O)Nc1ccc(-c2ccc(N3CCCC3)nn2)cc1	0	-2	38*	1	5	37
CCOC(=O)N1CCN(S(=O)(=O)c2ccc(C(=O)Nc3sc4c(c3C(=O)OC)CCN(C)C4)cc2)CC1	0	-4	-8	-2	1	·
O=C(N/N=C/c1ccco1)c1cccc(N2CCCC2=O)c1	0	2	0	-1	-5	·
COc1ccc(C2=NN(C(=O)CSc3nc(=O)n4cc(C)ccc4n3)C(c3ccc(C)cc3)C2)cc1 (stereo unspecified)	0	2	49*	1	7	15
COc1ccc(N/C=C2\C(=O)CCc3c2oc2cc(Cl)c(O)c(Cl)c32)cc1	0	0	44*	3	·	-2
C[C@@H]1CN([C@@H](C)CO)C(=O)c2cc(C#CC3CCCCC3)cnc2O[C@@H]1CN(C)S(=O)(=O)c1ccc(F)cc1	0	5	75*	1	7	33
CC(C)c1cn(CC[C@@H]2CC[C@H](NC(=O)C3CCCC3)[C@@H](CO)O2)nn1	0	·	·	·	·	·
COc1ccc2c3c([nH]c2c1)[C@@H](CO)N(C(=O)CN(C)C)CC31CCN(Cc2ccccc2)CC1	0	·	·	·	·	·
O=C(Cc1ccccn1)NCC[C@@H]1CC[C@@H](NS(=O)(=O)c2ccc(F)cc2)[C@H](CO)O1	1	·	·	·	·	·
O=C(Nc1ccccc1)N[C@@H]1CC[C@@H](CCn2cc(-c3ccccc3F)nn2)O[C@H]1CO	0	·	·	·	·	·
C/C=C/c1ccccc1[C@H]1[C@@H](C#N)N(C(=O)CN2CCOCC2)[C@H]1CO	0	·	·	·	·	·
CC(=O)c1ccccc1NC(=O)CN1C(=O)CS/C1=C\c1nc(-c2ccc(C)cc2)cs1	0	0	46*	1	10	2
N#C/C(=C\c1cccc(OCC(=O)O)c1)c1nc2ccccc2[nH]1	0	-5	10	-2	-3	·
CN1CCc2c(sc(/N=C/c3c[nH]c4ccccc34)c2C#N)C1	1	2	44*	-30	·	-14
O=C(Nc1cccc(S(=O)(=O)NC2=NCCC2)c1)c1cc(-c2ccco2)nc2ccccc12	0	8	68*	1	·	78*
O=C(Nc1cccc(S(=O)(=O)NC2=NCCCCC2)c1)c1cc(-c2ccc(Cl)cc2)nc2ccccc12	0	6	26*	1	2	32
COc1ccc(NC(=O)Nc2ccc3c(c2)C(=O)N([C@@H](C)CO)C[C@H](C)[C@@H](CN(C)Cc2ccccc2)O3)cc1	0	·	·	·	·	·
Cc1cc(NS(=O)(=O)c2ccc(NC(=O)c3cc4ccccc4o3)cc2)nc(C)n1	·	-3	3	-2	2	·
SMILES	XiGFP reactiv	ABHD5 PLIN5 PPI	NadD block	Rin1 Abl inh	Rpn11 inh	NadD inh conf
CCNc1ccc(Br)cc(C(=O)/C=C/c2ccccc2Cl)c1=O	·	18	34*	0	11	18
COc1cc(C#Cc2c(-c3cncn3C)n(C)c3ccc(-c4ccc(OC)nc4)cc23)cc(OC)c1	0	2	36*	1	2	14
CN(C)CC#Cc1ccc([C@H]2[C@@H](CO)N3CCCCN(S(=O)(=O)c4ccccc4F)C[C@@H]23)cc1	0	·	·	·	·	·
O=C(CC1N=C2c3ccccc3N=C(SCc3ccc(Cl)cc3)N2C1=O)NCc1ccco1 (stereo unspecified)	·	9	49*	-1	12	60*
S=C(Nc1ccc(N2CCOCC2)cc1)Nc1ccc2nc(-c3ccco3)c(-c3ccco3)nc2c1	·	2	42*	-2	-46	2
CC(=O)OC[C@]1(OC(C)=O)C[C@@]23CC[C@H]4[C@@](C)(CCC[C@@]4(C)C(=O)O)[C@@H]2CC[C@@H]1C3	0	-3	24	-1	0	·
NS(=O)(=O)c1ccc(N/N=C/c2cn(-c3ccccc3)nc2-c2cccs2)c([N+](=O)[O-])c1	0	-3	36*	0	2	-6
CN1/C(=C\C=O)C(C)(C)c2ccccc21	0	-7	0	-5	22	·
COc1ccc2c3c([nH]c2c1)[C@H](CO)N(C(=O)CC1CC1)CC31CCN(Cc2cccnc2)CC1	0	·	·	·	·	·
CCOC(=O)c1sc(NC(=O)c2cccc(S(=O)(=O)N3CCc4ccccc43)c2)c(C#N)c1C	1	3	36*	1	16	4
O=C(C1=C[C@@H]2[C@H]3C(=O)N(c4ccc(Cl)cc4)C(=O)[C@H]3[C@@H](C(=O)c3ccc(Cl)cc3)N2C=C1)c1ccccc1	0	1	43*	4	17	0
O=C(C[C@H]1CC[C@@H](NS(=O)(=O)c2ccccc2)[C@@H](CO)O1)NCc1ccccc1F	0	·	·	·	·	·
COc1ccc(C(=O)Nc2cccc(/C=C(\CCC(=O)O)c3nc4ccccc4s3)c2)cc1	1	0	55*	-4	16	29
O=C(Cn1c(=O)n(Cc2ccco2)c(=O)c2c3c(sc21)CCCCC3)Nc1ccccc1	·	66*	51*	-1	-7	41
